Data published in ChEMBL document CHEMBL1142147, “Action of disinfectant quaternary ammonium compounds against Staphylococcus aureus” (2007).
The source made the active and inactive calls. No cut-off for these calls is given here.

Assays:
Staphylococcus aureus [1] = assay: Loss of membrane integrity in Staphylococcus aureus ATCC 6538 at above 4.5 ug/ml; assay type: functional, organism-based
Summary of the method: (§1)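 Cells (final 2 × 10⁹ CFU/ml) exposed to 4.5 to 18 μg/ml biocide or HEPES at 25°C, shaken. Samples filtered (0.45 μm) at timed points up to 240 min. K⁺ measured by flame emission at 766.5 nm and 260-nm material by A260. Each expressed as percent of the maximal pool (cetrimide 1 mM; TCA extraction). Mean % leakage at 30 min plotted against concentration.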

Staphylococcus aureus [2] = assay: Reduction of cell count in Staphylococcus aureus ATCC 6538 between 6 to 18 hrs exposure; assay type: functional; parameters: scale not given: the % may be the effect or the level left
Summary of the method: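 Cells pre-exposed 4 h at 35°C to 9 μg/ml biocide, neutralized, washed, and held in HEPES at 35°C. Samples taken at 0 to 48 h, serially diluted, plated on TSA, incubated 18 h at 37°C and counted as CFU/ml.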

Staphylococcus aureus [3] = assay: Antibacterial activity against 10^7 CFU/ml Staphylococcus aureus ATCC 6538 after 48 hrs; assay type: functional; conditions: ATCC 6538, 48 h
Summary of the method: (§2)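 Spots of 5 μl inoculum (10-fold dilutions, 1 × 10⁹ to 1 × 10⁵ CFU/ml in HEPES) applied in triplicate. Incubated at 35°C and read visually at 24 and 48 h. MIC taken as no growth or <10 colonies in every spot of the triplicate.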

Staphylococcus aureus [4] = assay: Antibacterial activity against 10^9 CFU/ml Staphylococcus aureus ATCC 6538 after 48 hrs; assay type: functional; conditions: ATCC 6538, 48 h; summary of the method: as §2
Staphylococcus aureus [5] = assay: Induction of autolysis in Staphylococcus aureus ATCC 6538 at 9 ug/ml; assay type: functional, organism-based
Summary of the method: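 Washed cells (final 2 × 10⁹ CFU/ml) held with biocide at 9 μg/ml in HEPES at 35°C for 4 h, shaken. Then neutralized with lecithin/Tween 80, washed, and resuspended in HEPES at 35°C. Filtrates (0.45 μm) taken at 0, 2, 4, 18, 22 and 24 h and read at A260. Autolysis taken as 260-nm leakage above the TCA-extractable pool.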

Staphylococcus aureus [6] = assay: Antibacterial activity against 10^5 CFU/ml Staphylococcus aureus ATCC 6538 after 48 hrs; assay type: functional; conditions: ATCC 6538, 48 h; summary of the method: as §2
Staphylococcus aureus [7] = assay: Antibacterial activity against 10^8 CFU/ml Staphylococcus aureus ATCC 6538 after 48 hrs; assay type: functional; conditions: ATCC 6538, 48 h; summary of the method: as §2
Staphylococcus aureus [8] = assay: Antibacterial activity against 10^6 CFU/ml Staphylococcus aureus ATCC 6538 after 48 hrs; assay type: functional; conditions: ATCC 6538, 48 h; summary of the method: as §2
Staphylococcus aureus [9] = assay: Intracellular coagulation in Staphylococcus aureus ATCC 6538 at tested concentrations 4.5, 9, 12 and 15 ug/ml; assay type: functional, organism-based
Staphylococcus aureus [10] = assay: Induction of membrane collapse in Staphylococcus aureus ATCC 6538 at 12 ug/ml; assay type: functional, organism-based; summary of the method: as §1

## CCCCCCCCCC[N+](C)(C)CCCCCCCCCC.[Cl-] [DIDECYLDIMETHYLAMMONIUM CHLORIDE]
Staphylococcus aureus [1]
  Activity: Active
Staphylococcus aureus [2]
  Activity: 90%
Staphylococcus aureus [3]
  MIC: 0.4 µg/mL
Staphylococcus aureus [4]
  MIC: 1.6 µg/mL
Staphylococcus aureus [5]
  Activity: Active
Staphylococcus aureus [6]
  MIC: 0.4 µg/mL
Staphylococcus aureus [7]
  MIC: 0.6 µg/mL
Staphylococcus aureus [8]
  MIC: 0.4 µg/mL
Staphylococcus aureus [9]
  Activity: inactive
Staphylococcus aureus [10]
  Activity: Active
